# Assay outcomes deposited in PubChem by NMMLSC.
# MEKK3 PB1 HTS = modulators (inhibitors or enhancers) of MEK5 binding to human MEKK3 PB1 domain; bead-based flow cytometry, Alexa488-MEK5 binding to MEKK3; actives lie on both sides; 0 = blocked by unlabeled MEK5, 100 = vehicle; binding response (% of control), % at 10 µM; 290,000 compounds, 1.4% hits;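 active = binding response more than 3 SD above or below the average of its plate-row segment, actives on both sides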;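 note: Alexa488 bead fluorescence after subtracting the streptavidin-only scavenger bead signal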
# ABCG2 block = inhibitors of human ABCG2 transporter, ABCB1 counter-screen; 190,000 compounds, 0.1% hits; IgMXP3 cells, JC-1 efflux, flow cytometry; Q9UNQ0; inhibition, % at 6.6 µM; AID 1325;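 active = inhibition above 80%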;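 note: 0% = DMSO and 100% = nicardipine control wells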
#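 material = IgMXP3 (ABCG2) plus far-red-tagged CCRF-Adr (ABCB1) cells | amount = 3 million cells/mL, equal mix of both lines | also added = JC-1 transporter substrate | dosing = one concentration, 6.6 µM final | schedule = 10 min at 25 °C | measured by = flow cytometric JC-1 green MFI at 530 nm | read-out basis = percent efflux inhibition, scaled nicardipine 100% to DMSO 0%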
# MEKK2wt PB1 HTS = raises or lowers MEK5 binding to wildtype human MEKK2 PB1 domain; Q9Y2U5; bead flow cytometry, Alexa488-MEK5 binding to MEKK2 WT; actives lie on both sides; binding response (% of control), % at 10 µM; 290,000 compounds, 1.1% hits; in the data active = binding response below about 67% or above about 130%
# Efflux pump inh = antifungal efflux pump inhibition, Nile Red retention | S. cerevisiae Candida pump triplex | inhibition, % at 10 µM | 330,000 compounds, 0.44% hits | AID 485275;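 active = plate passing quality check with inhibition over a set limit, or well fluorescence over plate mean plus 4 SD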;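 note: Nile Red retained in pooled yeast measured as flow cytometry median fluorescence; 0% = buffer negative control and 100% = Enniatin B positive control; higher means more Nile Red kept so more efflux inhibition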
# MEKK2 mut-MEK5 = signal of MEK5 binding to mutant human MEKK2 PB1 domain; bead flow cytometry, Alexa488-MEK5 binding to MEKK2 mutant; percent response, % at 10 µM; 290,000 compounds, 0.35% hits; AID 1530; in the data active = percent response above about 24%, passing the limit was not always enough
# ABCB1 block = human ABCB1 inhibition, ABCG2 as counter-screen | CCRF-Adr cells, JC-1 efflux, flow cytometry | inhibition, % at 6.6 µM | 190,000 compounds, 0.067% hits | AID 1326; in the data active = inhibition above about 40%;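 note: 0% = vehicle and 100% = reference inhibitor; higher value means more JC-1 retained so stronger ABCB1 efflux block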
# MEKK2wt confirm = raises or lowers MEK5 binding to wildtype human MEKK2, retest; bead flow cytometry, Alexa488-MEK5 binding to MEKK2 WT; actives lie on both sides; binding response (% of control), % at 10 µM; 5,900 compounds, 2.4% hits; shares compounds with MEKK3 PB1 HTS; AID 1892; in the data active = binding response below about 16% or above about 210%; inactive = in between
# MEKK2mut confirm = signal of MEK5 binding to mutant human MEKK2, retest; shares compounds with MEKK3 PB1 HTS; bead flow cytometry, Alexa488-MEK5 binding to MEKK2 mutant; percent response, % at 10 µM; 5,900 compounds, 2% hits; in the data active = percent response mostly above about 71%, no sharp cut-off; inactive = mostly below about 38%;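 note: higher means compound restores mutant binding toward wildtype level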
# MEKK3-MEK5 inh = MEKK3-MEK5 PB1 inhibition, single concentration confirmation | shares compounds with MEKK3 PB1 HTS | bead flow cytometry, Alexa488-MEK5 binding to MEKK3; stronger effect = lower value | binding response (% of control), % at 10 µM | 5,900 compounds, 1.8% hits | AID 1894;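 active = binding response below 72% of control, or above a set upper limit, though filed actives all read lower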;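 note: 100% = DMSO only wells and 0% = binding blocked by excess unlabeled MEK5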
# An asterisk follows results filed as active; nt = not tested or not shown; [ ] = dose if it differs, or a comment. Hits are enriched below; roughly 2.5% of the tested compounds scored in any of these assays.
SMILES,MEKK3 PB1 HTS,ABCG2 block,MEKK2wt PB1 HTS,Efflux pump inh,MEKK2 mut-MEK5,ABCB1 block,MEKK2wt confirm,MEKK2mut confirm,MEKK3-MEK5 inh
Cc1cccc(Nc2nc(NCc3ccco3)c3ccccc3n2)c1,106,1,145*,3,14,0,191,57,106
CN(/N=C/c1cc(Cl)cc(Cl)c1O)c1c(Cl)cccc1[N+](=O)[O-],88,nt,89,0,-19,nt,nt,nt,nt
COc1ccccc1CNC(=O)C(Cc1c[nH]c2ccccc12)NC(=O)OCc1ccccc1 (stereo not drawn),98,-2,101,0,-2,0,nt,nt,nt
CCCCCCOc1ccc(/C(C)=N/NC2=NCCN2)cc1,112,nt,204*,0,36*,nt,205,64,111
Cc1ccc(CN2CCN(CC(=O)NCCCN3CCN(c4ccc(F)cc4)CC3)C2=O)cc1,104,1,136,0,24*,1,133,7,103
COc1ccc(Cl)cc1N(C(=O)Nc1cccc(Cl)c1)C1=NCC(C)S1 (stereo not drawn),129*,4,108,0,0,0,108,2,106
O=c1[nH]c(Nc2ccc3c(c2)OCCO3)nnc1Cc1ccc(Cl)cc1,129*,1,106,0,3,1,94,-8,97
O=S(=O)(c1ccccc1)n1ccc(-c2cnc(-c3ccccc3)s2)n1,129*,0,122,0,4,0,99,-3,100
C=CCNC(=O)c1ccc(-n2cccc2)cc1,138*,9,122,0,5,1,99,-3,101
Cc1cc(C)cc(OCC(=O)Nc2ccc3c(c2)C(=O)c2ccccc2C3=O)c1,139*,0,104,0,0,0,95,0,97
COc1ccc(C(CNC(=O)c2oc3ccc(Br)cc3c2C)N2CCCCC2)cc1 (stereo not drawn),109,18,153*,0,-4,6,156,39,112
Cc1ccc2nc(CSc3nnc(-c4ccco4)o3)cc(=O)n2c1,71*[inhibitor],6,91,0,-3,1,105,-1,107
Cc1ccc2c(c1)c1c3n2CCN=C3CCC1,89,15,91,0,-4,1,nt,nt,nt
CC(C)CC1NC(=O)N(CC(=O)Nc2ccccc2-c2ccccc2)C1=O (stereo not drawn),98,2,88,0,-15,0,nt,nt,nt
CN(C)c1ccc(/C=N/NC(=O)CNC(=O)c2ccco2)cc1,101,5,100,0,4,0,nt,nt,nt
CCOC(=O)C1CCCN(Cc2cccs2)C1 (stereo not drawn),1.0*[inhibitor],1,-3.0*[inhibitor],0,-18,0,104,6,106
CCOC(=O)/C(=C/C=C1\Sc2cc(C)c(C)cc2N1CC)C(C)=O,90,1,42*[inhibitor],nt,-22,0,87,-12,91
CN(C)C(=O)c1ccc(Oc2ccc(C(=O)N(C)C)cc2)cc1,66*[inhibitor],4,75,0,-14,1,100,-1,100
O=C(O)Cc1ccc(N=Nc2c(O)c(C(=O)O)cc3ccccc23)cc1,99,nt,91,0,4,nt,nt,nt,nt
CN(C)CCNC(=O)c1cc2c(s1)-c1ccc(Cl)cc1SC2,110,nt,181*,0,40*,nt,152,27,106
O=C1C(Cc2c[nH]c3ccccc23)NC(=S)N1C1CCCCC1 (stereo not drawn),96,4,83,0,-12,-2,nt,nt,nt
O=C(CCOc1ccccc1)Nc1ccnn1C1CCN(Cc2ccc(O)cc2)CC1,109,nt,148*,0,22,nt,135,17,105
